pIC50: −log10 of the molar value.
Key:
NCI-H292 = assay: Antiproliferative activity against human NCI-H292 cells assessed as inhibition of cell viability after 24 hrs by MTT assay; format: functional, cell-based; details: NCI-H292, 24 h
Method in brief: (§1)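 Cells grown to 50–70% confluence (RWPE1 in K-SFM with pituitary extract and EGF; the other lines in RPMI 1640 with 10% FBS), 5% CO2, 37 °C. Treated for 24 h with DMSO vehicle, compounds, or cisplatin as positive control. MTT (5 mg/mL) added for 4 h, formazan dissolved in DMSO, absorbance read at 570 nm. Viability taken relative to untreated cells after blank subtraction, IC50 fitted from % viability, at least three experiments.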

NCI-H446 = assay: Antiproliferative activity against human NCI-H446 cells assessed as inhibition of cell viability after 24 hrs by MTT assay; format: functional, cell-based; details: NCI-H446, 24 h; method in brief: as §1
DU-145 = assay: Antiproliferative activity against human DU145 cells assessed as inhibition of cell viability after 24 hrs by MTT assay; format: functional, cell-based; details: DU-145, 24 h; method in brief: as §1
A549 = assay: Antiproliferative activity against human A549 cells assessed as inhibition of cell viability after 24 hrs by MTT assay; format: functional, cell-based; details: A549, 24 h; method in brief: as §1
[1] = Antiproliferative activity against human PC3 cells assessed as inhibition of cell viability after 24 hrs by MTT assay; format: functional, cell-based; details: PC-3, 24 h; method in brief: as §1
[2] = Antiproliferative activity against HBE cells assessed as inhibition of cell viability after 24 hrs by MTT assay; format: cell-based; details: Homo sapiens; method in brief: as §1
K562 = assay: Antiproliferative activity against human K562 cells assessed as inhibition of cell viability after 24 hrs by MTT assay; format: functional, cell-based; details: K562, 24 h; method in brief: as §1
NCI-H1299 = assay: Antiproliferative activity against human NCI-H1299 cells assessed as inhibition of cell viability after 24 hrs by MTT assay; format: functional, cell-based; details: NCI-H1299, 24 h; method in brief: as §1
[3] = Antiproliferative activity against human RWPE1 cells assessed as inhibition of cell viability after 24 hrs by MTT assay; format: cell-based; details: RWPE-1, 24 h; method in brief: as §1

pIC50 (NCI-H292) | pIC50 (NCI-H446) | pIC50 (DU-145) | pIC50 (A549) | pIC50 (K562) | pIC50 (NCI-H1299) | SMILES | pIC50 [1] | pIC50 [2] | pIC50 [3]
4.97 | 4.78 | 4.72 | 4.67 | 4.47 | 4.66 | C=C[C@]1(C)CC[C@H]2[C@]3(C)CCCC(C)(C)[C@H]3[C@@H]3C[C@@]2(O1)C(=O)O3 | 4.70 | 4.27 | 4.58
4.40 | < 4.40 | < 4.40 | < 4.40 | < 4.40 | 4.57 | CC(C)[C@H]1CC[C@]2(C)C[C@]3(O)C(=CC(=O)[C@H]3C)[C@@H](C)CC[C@@H]12 [ANADENSIN] | < 4.40 | < 4.40 | < 4.40

Reference: ChEMBL document CHEMBL3297648, “Diterpenoids from the Chinese liverwort Heteroscyphus tener and their antiproliferative effects” (J Nat Prod, 2014)
